Assay results as given in ChEMBL document CHEMBL4265907, “Design, synthesis and pharmacological evaluation of N4,N6-disubstituted pyrimidine-4,6-diamine derivatives as potent EGFR inhibitors in non-small cell lung cancer” (Eur J Med Chem, 2018).

How the values were obtained:
[1] = biological target: T1, Mitogen-activated protein kinase kinase kinase kinase 2 (Homo sapiens) (UniProt Q12851); test: Inhibition of human N-terminal GST-tagged full length MAP4K2 (1 to 820 residues) expressed in baculovirus expression system at 1 uM using FAM-labeled peptide as substrate after 10 mins by mobility shift assay relative to control
T1 sequence (whole entry): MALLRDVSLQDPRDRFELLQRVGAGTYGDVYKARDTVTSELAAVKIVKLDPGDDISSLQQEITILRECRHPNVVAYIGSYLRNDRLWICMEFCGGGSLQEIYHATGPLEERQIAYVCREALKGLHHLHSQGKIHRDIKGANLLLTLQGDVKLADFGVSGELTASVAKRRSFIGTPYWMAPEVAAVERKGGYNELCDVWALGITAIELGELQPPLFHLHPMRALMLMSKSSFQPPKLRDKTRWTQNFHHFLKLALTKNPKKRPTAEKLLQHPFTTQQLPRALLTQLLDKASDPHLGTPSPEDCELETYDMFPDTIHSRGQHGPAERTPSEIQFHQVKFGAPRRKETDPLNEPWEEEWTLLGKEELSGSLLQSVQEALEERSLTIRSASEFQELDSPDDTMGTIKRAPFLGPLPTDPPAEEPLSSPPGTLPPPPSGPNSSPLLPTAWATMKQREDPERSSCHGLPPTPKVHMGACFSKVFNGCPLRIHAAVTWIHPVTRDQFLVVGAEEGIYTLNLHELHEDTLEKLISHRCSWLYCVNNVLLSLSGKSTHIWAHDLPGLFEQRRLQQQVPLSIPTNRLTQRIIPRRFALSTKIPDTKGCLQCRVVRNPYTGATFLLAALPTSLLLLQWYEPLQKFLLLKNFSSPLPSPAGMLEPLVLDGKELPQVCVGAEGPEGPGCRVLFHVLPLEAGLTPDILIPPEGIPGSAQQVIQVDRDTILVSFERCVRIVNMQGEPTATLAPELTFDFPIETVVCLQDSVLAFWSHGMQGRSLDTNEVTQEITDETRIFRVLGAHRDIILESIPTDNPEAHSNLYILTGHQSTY
Summary of the method: (§1)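 Caliper mobility-shift kinase assay. Kinase in kinase base buffer was preincubated with compound for 10 min at room temperature. FAM-labelled peptide and ATP at Km were then added, and the reaction ran at 28 °C until quenched with buffer. Screening concentration was 1 µM. Percent inhibition = (max − conversion)/(max − min) × 100, with DMSO as max and a low control as min.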

[2] = tested on: NCI-H1975; test: Antiproliferative activity against human NCI-H1975 cells after 72 hrs by MTT assay; format: functional, cell-based; settings: NCI-H1975, 72 h
Summary of the method: (§2)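 Cells seeded at 3000/well in growth medium with 10% FBS and left overnight. Treated in triplicate for 72 h at nine concentrations (0.458 to 30,000 nM), with DMSO-only controls. MTT (5 mg/mL) added for the last 4 h, formazan dissolved in DMSO, absorbance read at 490 nm. IC50 from non-linear sigmoidal dose-response fit.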

[3] = biological target: Mitogen-activated protein kinase kinase kinase kinase 4 (Homo sapiens) (UniProt O95819); test: Inhibition of human N-terminal GST-tagged full length MAP4K4 catalytic domain (1 to 328 residues) expressed in baculovirus expression system at 1 uM using FAM-labeled peptide as substrate after 10 mins by mobility shift assay relative to control; summary of the method: as §1
[4] = biological target: T2, Aurora kinase A (Homo sapiens) (UniProt O14965); test: Inhibition of human N-terminal GST-tagged AURA (1 to 403 residues) expressed in baculovirus expression system at 1 uM using FAM-labeled peptide as substrate after 10 mins by mobility shift assay relative to control; summary of the method: as §1
T2 sequence (whole entry): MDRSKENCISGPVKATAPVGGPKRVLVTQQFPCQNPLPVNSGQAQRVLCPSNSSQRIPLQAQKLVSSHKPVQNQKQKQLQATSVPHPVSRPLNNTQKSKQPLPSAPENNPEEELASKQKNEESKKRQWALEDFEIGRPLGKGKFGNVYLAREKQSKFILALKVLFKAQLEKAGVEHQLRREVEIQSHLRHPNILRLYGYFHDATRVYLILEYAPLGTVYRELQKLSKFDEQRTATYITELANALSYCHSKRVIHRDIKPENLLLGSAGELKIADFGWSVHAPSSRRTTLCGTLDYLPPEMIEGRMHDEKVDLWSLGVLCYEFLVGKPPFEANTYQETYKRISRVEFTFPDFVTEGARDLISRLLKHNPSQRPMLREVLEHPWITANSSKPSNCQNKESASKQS

[5] = biological target: Serine/threonine-protein kinase PAK 2 (Homo sapiens) (UniProt Q13177); test: Inhibition of human N-terminal GST-tagged full length PAK2 (1 to 524 residues) expressed in baculovirus expression system at 1 uM using FAM-labeled peptide as substrate after 10 mins by mobility shift assay relative to control; summary of the method: as §1
[6] = biological target: Receptor-type tyrosine-protein kinase FLT3 (Homo sapiens) (UniProt P36888); test: Inhibition of human N-terminal GST-tagged FLT3 cytoplasmic domain (564 to 993 residues) expressed in baculovirus expression system at 1 uM using FAM-labeled peptide as substrate after 10 mins by mobility shift assay relative to control; summary of the method: as §1
Sequence of Receptor-type tyrosine-protein kinase FLT3 (Homo sapiens) (P36888 whole entry, the tested form may be a part): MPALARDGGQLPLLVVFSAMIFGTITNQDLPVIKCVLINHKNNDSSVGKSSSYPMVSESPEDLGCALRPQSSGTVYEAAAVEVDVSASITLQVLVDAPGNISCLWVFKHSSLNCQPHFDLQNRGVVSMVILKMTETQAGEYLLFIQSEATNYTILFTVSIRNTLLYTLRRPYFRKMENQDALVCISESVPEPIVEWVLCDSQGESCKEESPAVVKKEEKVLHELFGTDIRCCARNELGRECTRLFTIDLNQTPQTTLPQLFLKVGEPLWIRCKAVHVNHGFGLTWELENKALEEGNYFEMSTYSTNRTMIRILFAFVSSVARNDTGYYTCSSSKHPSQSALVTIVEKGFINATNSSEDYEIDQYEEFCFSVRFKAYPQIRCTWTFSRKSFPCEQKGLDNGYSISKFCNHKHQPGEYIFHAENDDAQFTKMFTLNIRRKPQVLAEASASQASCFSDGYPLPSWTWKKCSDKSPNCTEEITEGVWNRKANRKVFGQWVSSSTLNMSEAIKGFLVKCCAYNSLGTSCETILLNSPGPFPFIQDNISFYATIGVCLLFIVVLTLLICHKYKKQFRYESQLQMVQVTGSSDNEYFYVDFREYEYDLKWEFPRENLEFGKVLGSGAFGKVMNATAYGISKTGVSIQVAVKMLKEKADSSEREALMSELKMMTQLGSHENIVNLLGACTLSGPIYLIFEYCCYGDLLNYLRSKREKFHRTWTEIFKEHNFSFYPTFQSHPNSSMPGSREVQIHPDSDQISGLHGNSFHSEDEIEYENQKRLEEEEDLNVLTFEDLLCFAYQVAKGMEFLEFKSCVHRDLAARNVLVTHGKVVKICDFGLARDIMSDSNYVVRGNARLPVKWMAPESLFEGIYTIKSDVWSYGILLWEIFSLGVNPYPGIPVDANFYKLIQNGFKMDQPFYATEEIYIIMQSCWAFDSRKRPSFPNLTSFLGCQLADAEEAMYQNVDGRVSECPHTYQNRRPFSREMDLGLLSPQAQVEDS

[7] = biological target: Hepatocyte growth factor receptor (Homo sapiens) (UniProt P08581); test: Inhibition of N-terminal GST-tagged human MET cytoplasmic domain (956 to 1390 residues) expressed in baculovirus expression system at 1 uM using FAM-labeled peptide as substrate after 10 mins by mobility shift assay relative to control; summary of the method: as §1
Sequence of Hepatocyte growth factor receptor (Homo sapiens) (P08581 whole entry, the tested form may be a part): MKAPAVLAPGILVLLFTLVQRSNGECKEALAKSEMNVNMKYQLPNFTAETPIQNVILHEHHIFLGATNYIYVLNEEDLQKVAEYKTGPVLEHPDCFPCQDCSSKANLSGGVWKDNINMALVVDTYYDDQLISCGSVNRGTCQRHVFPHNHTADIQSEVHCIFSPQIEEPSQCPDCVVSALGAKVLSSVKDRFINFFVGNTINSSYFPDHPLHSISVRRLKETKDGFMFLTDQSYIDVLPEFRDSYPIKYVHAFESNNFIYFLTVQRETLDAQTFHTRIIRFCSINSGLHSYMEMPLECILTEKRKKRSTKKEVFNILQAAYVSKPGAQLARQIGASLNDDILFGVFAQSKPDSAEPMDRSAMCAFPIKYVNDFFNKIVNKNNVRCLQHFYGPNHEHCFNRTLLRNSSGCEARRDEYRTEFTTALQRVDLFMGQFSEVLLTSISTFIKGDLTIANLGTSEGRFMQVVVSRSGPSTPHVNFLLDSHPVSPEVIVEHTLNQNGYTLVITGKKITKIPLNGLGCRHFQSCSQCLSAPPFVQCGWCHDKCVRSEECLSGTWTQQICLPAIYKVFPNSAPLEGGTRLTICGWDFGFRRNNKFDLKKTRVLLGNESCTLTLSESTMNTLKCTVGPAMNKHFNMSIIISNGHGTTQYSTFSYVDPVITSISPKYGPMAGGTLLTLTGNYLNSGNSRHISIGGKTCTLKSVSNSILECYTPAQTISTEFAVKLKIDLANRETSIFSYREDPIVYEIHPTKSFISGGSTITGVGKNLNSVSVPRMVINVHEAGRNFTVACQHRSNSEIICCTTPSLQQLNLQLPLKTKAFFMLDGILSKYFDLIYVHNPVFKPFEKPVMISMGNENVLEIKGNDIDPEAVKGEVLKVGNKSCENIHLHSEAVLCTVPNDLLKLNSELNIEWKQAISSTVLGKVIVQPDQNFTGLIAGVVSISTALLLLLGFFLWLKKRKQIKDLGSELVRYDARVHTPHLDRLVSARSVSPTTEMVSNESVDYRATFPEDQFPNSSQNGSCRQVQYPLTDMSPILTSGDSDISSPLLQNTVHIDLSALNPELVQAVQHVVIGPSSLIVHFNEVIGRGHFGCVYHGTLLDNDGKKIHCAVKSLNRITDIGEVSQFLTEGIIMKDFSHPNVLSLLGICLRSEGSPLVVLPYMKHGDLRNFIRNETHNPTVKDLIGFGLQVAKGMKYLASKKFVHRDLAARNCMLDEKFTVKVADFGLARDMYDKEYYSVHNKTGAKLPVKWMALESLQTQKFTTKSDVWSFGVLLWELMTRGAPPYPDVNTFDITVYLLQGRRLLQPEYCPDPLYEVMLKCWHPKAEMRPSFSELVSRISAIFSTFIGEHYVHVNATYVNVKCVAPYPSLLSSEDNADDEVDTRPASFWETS

[8] = tested on: NCI-H3255; test: Antiproliferative activity against human H3255 cells after 72 hrs by MTT assay; format: functional, cell-based; settings: NCI-H3255, 72 h; summary of the method: as §2
[9] = biological target: Non-receptor tyrosine-protein kinase TYK2 (Homo sapiens) (UniProt P29597); test: Inhibition of human N-terminal GST-tagged TYK2 catalytic domain (871 to 1187 residues) expressed in baculovirus expression system at 1 uM using FAM-labeled peptide as substrate after 10 mins by mobility shift assay relative to control; summary of the method: as §1
Sequence of Non-receptor tyrosine-protein kinase TYK2 (Homo sapiens) (P29597 whole entry, the tested form may be a part): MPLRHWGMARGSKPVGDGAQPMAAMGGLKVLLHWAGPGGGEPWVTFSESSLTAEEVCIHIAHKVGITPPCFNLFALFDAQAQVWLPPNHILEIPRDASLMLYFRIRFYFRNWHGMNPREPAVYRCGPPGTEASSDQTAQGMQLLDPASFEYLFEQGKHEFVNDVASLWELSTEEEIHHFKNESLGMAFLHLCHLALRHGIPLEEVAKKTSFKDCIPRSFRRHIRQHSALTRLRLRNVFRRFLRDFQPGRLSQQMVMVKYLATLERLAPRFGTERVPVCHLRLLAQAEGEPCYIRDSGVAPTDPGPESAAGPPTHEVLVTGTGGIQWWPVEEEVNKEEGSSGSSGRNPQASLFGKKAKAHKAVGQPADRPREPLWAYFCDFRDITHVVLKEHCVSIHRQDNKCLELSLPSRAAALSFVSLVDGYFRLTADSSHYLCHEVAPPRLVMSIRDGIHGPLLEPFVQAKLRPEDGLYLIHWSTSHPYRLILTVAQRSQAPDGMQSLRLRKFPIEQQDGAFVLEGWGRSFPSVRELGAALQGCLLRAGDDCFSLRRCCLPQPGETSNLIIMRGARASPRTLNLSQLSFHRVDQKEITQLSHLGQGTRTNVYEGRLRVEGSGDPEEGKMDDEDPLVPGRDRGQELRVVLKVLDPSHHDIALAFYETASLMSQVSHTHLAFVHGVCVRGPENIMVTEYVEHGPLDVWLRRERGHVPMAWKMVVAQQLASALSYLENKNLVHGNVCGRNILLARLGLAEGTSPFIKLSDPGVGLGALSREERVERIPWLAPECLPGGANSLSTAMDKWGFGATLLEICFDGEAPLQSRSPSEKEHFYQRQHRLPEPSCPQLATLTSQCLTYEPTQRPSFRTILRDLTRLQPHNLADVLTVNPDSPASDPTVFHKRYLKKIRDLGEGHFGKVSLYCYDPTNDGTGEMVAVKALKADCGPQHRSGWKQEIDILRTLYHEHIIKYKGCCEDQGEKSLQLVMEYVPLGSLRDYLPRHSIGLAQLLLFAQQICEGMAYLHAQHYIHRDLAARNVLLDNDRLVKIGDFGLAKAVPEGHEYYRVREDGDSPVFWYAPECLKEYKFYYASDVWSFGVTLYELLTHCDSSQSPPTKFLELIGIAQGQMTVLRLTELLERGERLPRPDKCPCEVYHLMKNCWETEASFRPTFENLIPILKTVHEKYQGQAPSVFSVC

[10] = biological target: Tyrosine-protein kinase JAK1 (Homo sapiens) (UniProt P23458); test: Inhibition of human N-terminal GST-tagged JAK1 catalytic domain (850 to 1154 residues) expressed in baculovirus expression system at 1 uM using FAM-labeled peptide as substrate after 10 mins by mobility shift assay relative to control; summary of the method: as §1
[11] = biological target: High affinity nerve growth factor receptor (Homo sapiens) (UniProt P04629); test: Inhibition of N-terminal GST-tagged human TRKA cytoplasmic domain (436 to 790 residues) expressed in baculovirus expression system at 1 uM using FAM-labeled peptide as substrate after 10 mins by mobility shift assay relative to control; summary of the method: as §1
Sequence of High affinity nerve growth factor receptor (Homo sapiens) (P04629 33-796 limits assumed): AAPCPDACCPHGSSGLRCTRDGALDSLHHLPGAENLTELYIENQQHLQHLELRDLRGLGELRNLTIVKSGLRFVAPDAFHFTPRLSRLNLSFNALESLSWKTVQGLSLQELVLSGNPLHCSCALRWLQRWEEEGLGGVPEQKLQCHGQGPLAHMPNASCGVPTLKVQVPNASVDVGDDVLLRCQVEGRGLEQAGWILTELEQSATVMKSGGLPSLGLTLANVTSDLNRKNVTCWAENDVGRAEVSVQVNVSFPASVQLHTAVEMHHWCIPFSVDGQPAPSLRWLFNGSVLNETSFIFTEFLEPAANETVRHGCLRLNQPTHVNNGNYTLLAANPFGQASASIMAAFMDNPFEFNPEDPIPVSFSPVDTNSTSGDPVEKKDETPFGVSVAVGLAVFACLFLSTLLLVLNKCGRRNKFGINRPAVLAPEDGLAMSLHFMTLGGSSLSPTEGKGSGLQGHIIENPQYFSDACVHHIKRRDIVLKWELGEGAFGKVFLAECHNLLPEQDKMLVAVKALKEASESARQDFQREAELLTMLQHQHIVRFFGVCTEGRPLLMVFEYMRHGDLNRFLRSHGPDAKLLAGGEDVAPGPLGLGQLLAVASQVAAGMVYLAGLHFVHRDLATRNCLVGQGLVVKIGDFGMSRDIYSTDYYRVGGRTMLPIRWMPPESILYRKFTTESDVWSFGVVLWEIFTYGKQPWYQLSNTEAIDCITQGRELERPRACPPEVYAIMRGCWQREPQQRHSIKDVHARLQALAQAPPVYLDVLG

[12] = biological target: Mast/stem cell growth factor receptor Kit (Homo sapiens) (UniProt P10721); test: Inhibition of recombinant human N-terminal GST-tagged c-KIT (544 to end residues) expressed in baculovirus infected Sf21 cells at 1 uM using FAM-labeled peptide as substrate after 10 mins by mobility shift assay relative to control; summary of the method: as §1
[13] = biological target: Fibroblast growth factor receptor 4 (Homo sapiens) (UniProt P22455); test: Inhibition of N-terminal GST-tagged human FGFR4 cytoplasmic domain (460 to 802 residues) expressed in baculovirus expression system at 1 uM using FAM-labeled peptide as substrate after 10 mins by mobility shift assay relative to control; summary of the method: as §1
Sequence of Fibroblast growth factor receptor 4 (Homo sapiens) (P22455 22-802 limits assumed): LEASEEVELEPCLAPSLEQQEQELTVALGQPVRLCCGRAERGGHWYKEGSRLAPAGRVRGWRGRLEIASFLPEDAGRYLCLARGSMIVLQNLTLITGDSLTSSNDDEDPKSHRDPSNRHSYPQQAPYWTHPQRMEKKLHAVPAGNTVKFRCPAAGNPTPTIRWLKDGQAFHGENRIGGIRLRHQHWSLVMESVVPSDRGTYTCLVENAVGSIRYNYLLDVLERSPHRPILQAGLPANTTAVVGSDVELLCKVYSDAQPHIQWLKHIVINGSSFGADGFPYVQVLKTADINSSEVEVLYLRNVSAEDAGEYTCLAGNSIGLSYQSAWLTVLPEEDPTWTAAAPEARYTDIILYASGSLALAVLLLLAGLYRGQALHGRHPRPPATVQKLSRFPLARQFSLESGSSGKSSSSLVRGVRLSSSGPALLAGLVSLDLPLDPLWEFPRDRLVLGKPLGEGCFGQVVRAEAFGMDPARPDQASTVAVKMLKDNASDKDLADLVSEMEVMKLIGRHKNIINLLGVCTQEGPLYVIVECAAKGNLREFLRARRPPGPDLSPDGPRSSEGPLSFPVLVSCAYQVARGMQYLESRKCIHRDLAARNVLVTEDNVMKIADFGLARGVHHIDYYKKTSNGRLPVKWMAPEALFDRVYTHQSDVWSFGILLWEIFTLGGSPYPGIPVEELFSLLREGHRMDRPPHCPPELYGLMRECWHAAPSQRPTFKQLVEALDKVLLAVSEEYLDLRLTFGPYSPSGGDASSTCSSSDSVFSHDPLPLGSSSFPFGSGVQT

| SMILES | inhibition [1] | IC50 [2] | inhibition [3] | inhibition [4] | inhibition [5] | inhibition [6] | inhibition [7] | IC50 [8] | inhibition [9] | inhibition [10] | inhibition [11] | inhibition [12] | inhibition [13] |
| --- | --- | --- | --- | --- | --- | --- | --- | --- | --- | --- | --- | --- | --- |
| O=C(O)CCCC(=O)Nc1cc(Nc2cccc(Cl)c2)ncn1 | 9.2% | > 30 µM | 78.2% | 8.7% | 16.9% | 35.5% | 4% | > 30 µM | -0.6% | -1% | 9.6% | 13.3% | 8.8% |
| COc1cccc(Nc2cc(NC(=O)CCCC(=O)O)ncn2)c1 | 10.5% | – | 13.5% | 19.8% | 18.9% | 10.5% | 12% | – | -4.4% | -0.7% | 18.8% | 13.3% | 21.6% |
| COc1cccc(Nc2cc(Nc3cc(OC)ccc3OC)ncn2)c1 | 5.4% | 0.89 µM | 53.5% | 52.3% | 4.7% | 59.1% | 7.2% | 0.86 µM | 0% | -1.4% | 6.8% | 0.4% | 4.8% |
| O=C(O)CCCC(=O)Nc1cc(N2CCOCC2)ncn1 | 3.3% | 1.16 µM | 21.6% | 49% | 9.4% | 16.4% | 9.2% | 5.69 µM | 2.5% | -2.4% | 6% | -4.4% | 4% |
| CCOC(=O)c1ccc(Nc2cc(NC(=O)CCCC(=O)O)ncn2)cc1 | 5.5% | – | 56.3% | 17.3% | 15.7% | 11.5% | 4.4% | – | -1.4% | -3.1% | 8.4% | 5.9% | -0.6% |
| COc1ccc(Nc2cc(NC(=O)c3ccccc3)ncn2)cc1 | -3.2% | 11.4 µM | 44.8% | 2.6% | 13.4% | 6.9% | 3.3% | 8.88 µM | -7.9% | -0.8% | 5.6% | 26% | 1.8% |
